Calls of active or inactive are those of the source. No cut-off for these calls is given here.
Legend:
[1] = Lipophilicity, log D of the compound by shake-flask technique; assay type: physicochemical; conditions: octanol/water
Method in brief: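 Shake-flask at pH 7.4, in phosphate buffer with ionic strength 0.15 M KCl and mutually presaturated n-octanol (4 h). Compound about 0.1 mM in the aqueous phase, shaken about 20 min, then centrifuged. Aqueous concentration measured by UV at 230 nm; at least seven log D determinations per compound.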

[2] = Antioxidant activity against CuSO4-induced LDL oxidation measured per mg og LDL product assessed as propagation rate of the oxidation at 100 uM by antioxidation assay; assay type: functional
Method in brief: (§1)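 Human plasma LDL (EDTA-treated donor plasma, density 1.019-1.063 g/mL fraction by ultracentrifugation, desalted) diluted in 10 mM phosphate buffer pH 7.4 to 50 µg protein/mL. Compound added at 100 µM final, oxidation started with CuSO4 2.5 µM final at 37 °C. Conjugated dienes followed at 234 nm over 6 h. Lag-time change versus control and propagation rate (ε234 = 29500 M-1 cm-1) derived; mean ± SEM.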

[3] = Antioxidant activity assessed as 4-hydroxy-trans-2,3-nonenal scavenging activity at 1 mM after 24 hrs by HPLC relative to control; assay type: functional
Method in brief: (§2)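 HNE (50 µM final) incubated with compound (1 mM final) in 1 mM phosphate buffer pH 7.4 at 37 °C for up to 24 h. Samples were injected directly onto reverse-phase C18 HPLC to measure remaining HNE. Scavenging % = 100 − (HNE left with scavenger / HNE left in control × 100); mean ± SEM.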

[4] = Antioxidant activity assessed as 4-hydroxy-trans-2,3-nonenal scavenging activity at 1 mM after 6 hrs by HPLC relative to control; assay type: functional; method in brief: as §2
[5] = Antioxidant activity assessed as 4-hydroxy-trans-2,3-nonenal scavenging activity at 1 mM after 1 hr by HPLC relative to control; assay type: functional; method in brief: as §2
[6] = Antioxidant activity against CuSO4-induced LDL oxidation assessed as delta-lag time at 100 uM by antioxidation assay; assay type: functional; method in brief: as §1
Serum = experiment: Stability of the compound in human serum after 3 hrs; assay type: ADME, cell-free
Method in brief: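 Compound added from a 10 mM aqueous stock to human serum preheated to 37 °C, giving 0.5 mM final, and incubated at 37 ± 0.5 °C. At intervals, aliquots were deproteinized with an equal volume of acetonitrile/0.1% TFA, centrifuged and filtered. Analysis by RP-HPLC on C18 with methanol/20 mM sodium acetate pH 4.5-5 mM SDS (80/20 to 60/40).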

[7] = Drug level in Wistar rat brain measured per gram of tissue at 20 mg/kg, iv after 3 hrs; assay type: ADME, organism-based; parameters: dose 20 mg/kg, route intravenous; conditions: read-out: Drug uptake
Method in brief: (§3)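 Male Wistar rats, 200-250 g, given 20 mg/kg i.v. in 0.9% saline; 3 rats per time point, killed at 1.5 or 3 h. Heparinized blood and brain homogenized in equal volume of cold water were deproteinized with acetonitrile/0.1% TFA, centrifuged and filtered. RP-HPLC on C18 with methanol/20 mM sodium acetate pH 4.5-5 mM SDS (70/30), detection 210 and 223 nm; spiked untreated-rat samples used as standards.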

[8] = Drug level in Wistar rat blood at 20 mg/kg, iv after 1.5 hrs; assay type: ADME, organism-based; parameters: dose 20 mg/kg, route intravenous; conditions: whole blood, read-out: Drug uptake; method in brief: as §3
[9] = Drug level in Wistar rat brain measured per gram of tissue at 20 mg/kg, iv after 1.5 hrs; assay type: ADME, organism-based; parameters: dose 20 mg/kg, route intravenous; conditions: read-out: Drug uptake; method in brief: as §3
[10] = Toxicity in mouse primary hippocampal neuron assessed as adverse effect at 100 uM after 24 hrs; assay type: tissue-based, Hippocampus
Neuron [11] = experiment: Cytoprotective effect in mouse primary hippocampal neuron assessed as reduction in 4-hydroxy-trans-2,3-nonenal-induced damage at 100 uM after 24 hrs; assay type: functional, Hippocampus; parameters: scale not given: the % may be the effect or the level left
Method in brief: (§4)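 They were grown 6 days in B-27 neurobasal medium at 37 °C, 5% CO2. Compound (100 µM in medium) was given alone or as pretreatment before HNE 10 µM, for 24 h. Death was scored by trypan blue exclusion against pre-incubation counts; mean ± SEM, n = 4-7, paired t test.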

Neuron [12] = experiment: Cytoprotective effect in mouse primary hippocampal neuron assessed as reduction in 4-hydroxy-trans-2,3-nonenal-induced neuronal disruption at 100 uM after 24 hrs; assay type: functional, tissue-based; conditions: Hippocampus; method in brief: as §4

| SMILES | logD [1] | Stability (Serum) | concentration at 3 h [7] [ng/g] | concentration at 1.5 h [8] [µg/mL] | concentration at 1.5 h [9] [ng/g] | Activity [2] [nmol/min] | Activity [3] [%] | Activity [4] [%] | Activity [5] [%] | TIME [6] [h] | Activity [10] | Activity (Neuron [11]) [%] | Activity (Neuron [12]) |
| --- | --- | --- | --- | --- | --- | --- | --- | --- | --- | --- | --- | --- | --- |
| CCCNC(=O)[C@H](Cc1c[nH]cn1)NC(=O)CCN.O=C(O)C(F)(F)F | -2.72 | Stable | 1100 | 0.26 | 600 | 7.7 | 81 | 42.7 | 12.5 | 1.13 | Non-toxic | 40 | Active |
| CCCCCCCCCCCCNC(=O)[C@H](Cc1c[nH]cn1)NC(=O)CCN.O=C(O)C(F)(F)F | 0.93 | Stable | – | – | – | 14.5 | – | – | – | -0.05 | – | – | – |
| CCCCNC(=O)[C@H](Cc1c[nH]cn1)NC(=O)CCN.O=C(O)C(F)(F)F | -2.01 | Stable | – | – | – | 5.7 | 75.2 | 36.2 | 12.5 | 1.37 | – | – | – |
| CCCCOc1ccc(CNC(=O)[C@H](Cc2c[nH]cn2)NC(=O)CCN)cc1.O=C(O)C(F)(F)F | -0.13 | Stable | – | – | – | 10 | 80.7 | 32.6 | 8.8 | 0.817 | – | – | – |
| CNC(=O)[C@H](Cc1c[nH]cn1)NC(=O)CCN.O=C(O)C(F)(F)F | – | Stable | – | – | – | 6.8 | 75.4 | 35.2 | 8 | 1.25 | – | – | – |
| NCCC(=O)N[C@@H](Cc1c[nH]cn1)C(=O)O [CARNOSINE] | – | – | – | – | – | 5.8 | 88.8 | 59.6 | 20.4 | 1.12 | – | 6 | – |

The next lines start with results.

| logD [1] | Stability (Serum) | concentration at 3 h [7] [ng/g] | concentration at 1.5 h [8] [µg/mL] | concentration at 1.5 h [9] [ng/g] | SMILES | Activity [2] [nmol/min] | Activity [3] [%] | Activity [4] [%] | Activity [5] [%] | TIME [6] [h] | Activity [10] | Activity (Neuron [11]) [%] | Activity (Neuron [12]) |
| --- | --- | --- | --- | --- | --- | --- | --- | --- | --- | --- | --- | --- | --- |
| -0.23 | Stable | – | – | – | CCCCCCCCNC(=O)[C@H](Cc1c[nH]cn1)NC(=O)CCN.O=C(O)C(F)(F)F | 11.8 | 86.7 | 49.7 | 12.8 | 0.717 | – | – | – |
| -0.94 | Stable | – | – | – | NCCC(=O)N[C@@H](Cc1c[nH]cn1)C(=O)NCC1CCCCC1.O=C(O)C(F)(F)F | 5.6 | 62.5 | 28.2 | 12.8 | 1.42 | – | – | – |
| -0.88 | Stable | – | – | – | CCCCCCNC(=O)[C@H](Cc1c[nH]cn1)NC(=O)CCN.O=C(O)C(F)(F)F | 6.7 | 75.9 | 35.4 | 12 | 1.32 | – | – | – |
| 0.85 | Stable | – | – | – | CCCCCCCCCCNC(=O)[C@H](Cc1c[nH]cn1)NC(=O)CCN.O=C(O)C(F)(F)F | 21 | – | – | – | 0.15 | – | – | – |
| – | Stable | – | – | – | CCNC(=O)[C@H](Cc1c[nH]cn1)NC(=O)CCN.O=C(O)C(F)(F)F | 7 | 70.9 | 32.9 | 8.4 | 1.13 | – | – | – |
| – | Stable | – | – | – | NCCC(=O)N[C@@H](Cc1cnc[nH]1)C(=O)O [CARNOSINE] | – | – | – | – | – | Non-toxic | – | – |
| -2.17 | Stable | – | – | – | CCOC[C@H](Cc1c[nH]cn1)NC(=O)CCN.O=C(O)C(F)(F)F | 12.2 | 86.2 | 60.7 | 17.9 | -0.0667 | – | – | – |
| -1.76 | Stable | – | – | – | NCCC(=O)N[C@@H](Cc1c[nH]cn1)C(=O)NCc1ccccc1.O=C(O)C(F)(F)F | 5.2 | 72.8 | 29.3 | 7.2 | 1.42 | – | – | – |
| – | Stable | – | – | – | NCCC(=O)N[C@@H](Cc1c[nH]cn1)C(N)=O.O=C(O)C(F)(F)F | 7.7 | 77.7 | 31.6 | 10.2 | 1.07 | – | – | – |

Source: ChEMBL document CHEMBL1649415, “Synthesis, physicochemical characterization, and biological activities of new carnosine derivatives stable in human serum as potential neuroprotective agents” (J Med Chem, 2011)
